Measurements as given in ChEMBL document CHEMBL4251624, “Synthesis of podophyllotoxin linked β-carboline congeners as potential anticancer agents and DNA topoisomerase II inhibitors” (Eur J Med Chem, 2018).
The source made the active and inactive calls. No cut-off for these calls is given here.

Tests used:
A549 = assay: Cytotoxicity against human A549 cells after 48 hrs by MTT assay; format: functional, cell-based; details: A549, 48 h
How it was run: (§1)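 MTT assay. Cells seeded at 1×10^4 per well in DMEM or MEM with 10% FBS and grown 24 h at 37 °C under CO2. Compounds added for 48 h, then MTT (5 mg/mL stock) for 4 h. Formazan dissolved in DMSO and read at 570 nm. IC50 is the average of three independent experiments.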

DU-145 = assay: Induction of DNA damage in human DU145 cells after 24 hrs using propidium iodide stain by electrophoresis based fluorescence microscopic method; format: functional, cell-based
How it was run: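 DU-145 cells seeded in 60 mm dishes, treated at 10 μM for 24 h alongside an untreated control. Slides were washed three times in 0.4 M Tris-HCl pH 7.5, electrophoresed 20 min at 40 V in 0.5% TBE pH 8, PI-stained 30 min, and imaged at 20x.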

HT-29 = assay: Cytotoxicity against human HT-29 cells after 48 hrs by MTT assay; format: functional, cell-based; details: HT-29, 48 h; how it was run: as §1
MDA-MB-231 = assay: Cytotoxicity against human MDA-MB-231 cells after 48 hrs by MTT assay; format: functional, cell-based; details: MDA-MB-231, 48 h; how it was run: as §1
HeLa = assay: Cytotoxicity against human HeLa cells after 48 hrs by MTT assay; format: functional, cell-based; how it was run: as §1
Homo sapiens = species: Homo sapiens; assay: Poisoning activity at topoisomerase-2 (unknown origin) assessed as reduction in ATP-dependent decatenation of kinetoplast DNA by measuring linear DNA formation at 10 uM after 30 mins by ethidium bromide staining based UV trans-illumination assay
How it was run: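 Topo II (5 units, set to decatenate about 100% of kDNA) with 200–300 ng kDNA in 20 μl containing 120 mM KCl, 50 mM Tris-HCl pH 8, 10 mM MgCl2, 0.5 mM DTT, 0.5 mM ATP and BSA. Incubated 30 min at 37 °C, then stopped with SDS plus proteinase K for 10 min at 37 °C. Products run on 1% agarose at 100 V for about 40 min, EtBr-stained and viewed under UV. Etoposide 10 μM served as positive control.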

In the case of `COc1cc([C@@H]2c3cc4c(cc3[C@@H](O[C@@H]3O[C@@H]5CO[C@@H](C)O[C@H]5[C@H](O)[C@H]3O)[C@H]3COC(=O)[C@H]23)OCO4)cc(OC)c1O` [ETOPOSIDE], the IC50 (A549) is reported as 2270 nM, the Activity (DU-145) is reported as “Active” and the IC50 (HT-29) is reported as 1640 nM. The IC50 (MDA-MB-231) was 1910 nM, the IC50 (HeLa) was 1930 nM and the Activity (Homo sapiens) was “Active”.
